Source: PubChem
This is a sample that favours compounds with a hit; in the whole collection about 4.9% have one here.
HSF1 inhib – HSF1 inhibition | activity change, negative = inhibition, % at 7.5 µM (by protocol) | actives 0.77% (n = 300,000) | NIH3T3-HGL HSE-luciferase, MG132-induced, luminescence 8 h; hits give low values;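 active = more than half of replicate wells show activity change below -50%, luminescence cut by over half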;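 note: luciferase reports HSF-1 transcriptional activity via heat shock element; 0% = median of DMSO wells and -100% = zero luminescence signal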
Hep lipid drop – modulators of hepatic lipid droplet formation | AML12 mouse hepatocytes, oleate lipid droplets, BODIPY imaging | inhibition, % at 6.5 µM | actives 0.4% (n = 240,000);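 active = lipid droplet intensity inhibited by at least 50%, with more than 500 cells counted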
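Test system: AML12 mouse liver cells; schedule: overnight exposure; technique: high-content imaging of BODIPY-stained droplets and DAPI nuclei; read-out: % inhibition of corrected integrated BODIPY droplet signal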
CHT inh – inhibits the human high affinity choline transporter; CHT-expressing cells, membrane potential dye, choline response; hits give low values; B-score at 10 µM; actives 0.86% (n = 310,000);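 active = B-score over 3 SD under the library average, and starting fluorescence ratio not unusually high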;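 note: choline stimulus applied at its EC90 after an EC20 pre-addition; B-score computed on integrated fluorescence ratio after choline addition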
CHT allo act – allosteric activators of human choline transporter CHT; Q9GZV3; CHT-expressing cells, membrane potential dye, choline EC20; hits give high values; LV-AA mutant CHT in HEK293 cells; B-score at 10 µM; actives 0.49% (n = 310,000); AID 488977;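 active = initial fluorescence not abnormally high and integrated response B-score, plate-corrected, over 3 SD above library mean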
HSF-1 act – increases HSF-1 driven luciferase reporter signal | actives 1.7% (n = 300,000) | NIH3T3-HGL HSF-1 luciferase reporter, MG132, 8 h; 100% = twice DMSO control signal | activation, % at 9 µM | AID 504408;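 active = mean replicate activation of at least 50% with a set share of replicates each reaching 50%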;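 note: 0% = median of the neutral control wells and 100% = twice that signal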
PHOSPHO1 block – inhibitors of human PHOSPHO1 phosphatase | recombinant PHOSPHO1, absorbance phosphatase assay | inhibition, % at 13.3 µM | actives 1.1% (n = 290,000) | AID 1565; in the data active = inhibition above about 60%
Target sequence (Q8TCT1 whole entry, looked up): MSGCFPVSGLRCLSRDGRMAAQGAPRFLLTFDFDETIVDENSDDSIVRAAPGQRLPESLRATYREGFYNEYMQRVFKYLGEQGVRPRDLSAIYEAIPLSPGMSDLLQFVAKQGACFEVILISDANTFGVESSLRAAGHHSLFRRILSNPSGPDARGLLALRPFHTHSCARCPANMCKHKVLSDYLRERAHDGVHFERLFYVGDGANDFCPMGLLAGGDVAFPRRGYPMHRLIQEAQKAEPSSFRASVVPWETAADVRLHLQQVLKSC
* marks the source's active call; other numbers are inactive results; i = inactive; nt = no result given.

SMILES	HSF1 inhib	Hep lipid drop	CHT inh	CHT allo act	HSF-1 act	PHOSPHO1 block
Cc1cccc(C(=O)NC(=S)NNC(=O)c2ccccc2Cl)c1	-86*	-4	i	i	-89	28
Cc1ccnc(SCCn2c(N3CCC(C)CC3)nc3c2c(=O)[nH]c(=O)n3C)n1	nt	nt	nt	nt	nt	-5
Cc1ccc(/C=C2\Oc3cc(OC(=O)N4CCOCC4)ccc3C2=O)cc1	32	-6	i	i	92*	30
O=C(CSC(=S)N1CCOCC1)Nc1nc(-c2ccccc2)c(-c2ccccc2)o1	-61*	nt	i	i	-64	-21
O=c1c2ccccc2nc(-c2ccc([N+](=O)[O-])cc2)n1O	2	2	i	i	0	61*
CC1CCCCN1CC(=O)Nc1ccccc1Sc1ccccc1 (configuration not stated)	-59*	-1	i	i	-67	-8
CCn1c(Cn2nnc(-c3ccccc3)n2)nnc1SCC(=O)Nc1ccc(N(C)C)cc1	10	nt	i	i	23	78*
CC(=C/c1ccco1)/C=N/NC(=O)CSc1nnc(SCc2ccc(C)cc2)s1	11	-1	i	i	30	6
CC1=C(C(=O)Nc2ccc(CC(=O)NCc3ccccc3C)cc2)SCCO1	3	4	i	i	14	32
Cc1csc(SCC(=O)Nc2ccc3c(c2)OCCO3)n1	-6	19	i	i	19	-9
CCC1CCCCN1CCNC(=O)C1CCCN(S(=O)(=O)c2cccc3nsnc23)C1 (configuration not stated)	-1	-15	i	i	9	37
COC(=O)c1cc(CSc2ncnc3sccc23)oc1C	5	2	i	i	8	2
CC(=O)N1N=C(c2cccs2)CC1c1cccc([N+](=O)[O-])c1 (configuration not stated)	9	-14	i	i	35	13
O=c1c(-c2nnc(SCc3ccc(Cl)c(Cl)c3)o2)cccn1Cc1ccccc1	7	nt	i	i	22	28
CC(C)c1nc2ccccc2c2nnc(SCC(=O)NCc3ccco3)n12	-60*	-4	i	i	-69	52
CN1CCN(C(=O)CSc2nc(-c3cccs3)cc(-c3cccs3)c2C#N)CC1	-3	nt	i	i	-7	-22
COc1ccc(CCN2C(=O)C3CC(C)=C(C)CC3C2=O)cc1OC (configuration not stated)	7	nt	i	i	2	-9
Cc1ccc(C)c(NC(=O)COC(=O)c2ccc3c(c2)OCO3)c1	-5	4	i	i	-8	32
O=C1c2ccccc2C(=O)C1c1ccc(O)cc1	39	1	i	i	72*	-10
CCC(C)[C@H](NS(=O)(=O)c1ccc(C)cc1)C(=O)N1CCC(C(=O)N[C@H](C(=O)O)c2ccccc2)CC1 (some centres not stated)	4	-10	i	i	14	23
COc1ccc(S(=O)(=O)N2CC=C(C(=O)NC3CCCC3)CC2)cc1	2	-29	i	i	2	6
CCOC(=O)c1c(C)[nH]c(C(=O)CSc2ccccc2)c1C	27	nt	i	i	59*	2
CCOC(=O)/C(C#N)=C/c1c(N2CCN(c3ccccc3)CC2)nc2ccccn2c1=O	56	-5	i	i	93*	20
Cc1cc2oc(=O)cc(Cn3ncc(Cl)c(Cl)c3=O)c2cc1Cl	55	10	i	i	81*	50
Cc1ccc(-c2nc3cc(Br)cnc3nc2-c2ccc(C)cc2)cc1	-6	-2	i	i	-3	-62
SMILES	HSF1 inhib	Hep lipid drop	CHT inh	CHT allo act	HSF-1 act	PHOSPHO1 block
COc1ccc(-n2cc(CN3CCCC3)c(-c3cccc(F)c3)n2)cc1	1	-8	i	i	28	61*
C#CC(=O)N(c1ccc(OC)cc1OC)C(C(=O)NC1CCCC1)c1cccs1 (configuration not stated)	-26	123*	i	i	-29	48
CC1(C)OC(=O)C(=CNn2cnc3ccccc3c2=O)C(=O)O1	-11	nt	i	i	1	63*
Cc1cccc(S(=O)(=O)C(C#N)c2nc3ccccc3nc2N2CCOCC2)c1 (configuration not stated)	5	nt	i	i	-9	78*
O=C(Nc1cccc(N=Cc2cc(Br)cc(Br)c2O)c1)c1ccco1	4	14	i	i	-4	1
CCCSc1nnc2n(-c3ccccc3OC)c(=O)c3c4c(sc3n12)CCC4	21	5	i	i	59*	-9
